SMILES strings stand for the structures. Converted amounts (≈) assume the structure as drawn.

Series [1] concerns Staphylococcus aureus. Kind of series: Antibacterial activity against tetracycline-susceptible Staphylococcus aureus ATCC 13709 Smith isolate SA100. The series is classed as functional. Put shortly: (§1)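 Broth microdilution MIC following CLSI methods in cation-adjusted Mueller Hinton broth, prepared fresh and held at 4 °C before testing. Defibrinated horse blood added to the medium where appropriate. Runs accepted when quality control ranges for comparator antibiotics and ATCC QC strains were met.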

Series [2] relates to Staphylococcus aureus. Kind of series: Antibacterial activity against tetracycline-resistant Staphylococcus aureus isolate SA161 expressing TetM gene. The series is classed as functional. Put shortly:
as §1

For series [3], the system named is Staphylococcus aureus. The experiment in a line: Antibacterial activity against tetracycline-resistant Staphylococcus aureus isolate SA158 expressing TetK gene. The series is classed as functional.
The subject of series [4] is Streptococcus pneumoniae. The experiment in a line: Antibacterial activity against Streptococcus pneumoniae ATCC 49619 isolate 106. The class given is functional. Put shortly:
(§2)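 MIC by broth microdilution in liquid medium per CLSI, in cation-adjusted Mueller Hinton broth made fresh and held at 4 °C before testing. Horse blood (defibrinated) added to the medium where appropriate. Runs were accepted only when the comparator antibiotics and ATCC QC strains fell within their recommended ranges.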

For series [5], the system named is Streptococcus pneumoniae. Kind of series: Antibacterial activity against tetracycline-resistant Streptococcus pneumoniae isolate 160 expressing tetM gene. The series is classed as functional.
Series [6] has as its system Escherichia coli. Kind of series: Antibacterial activity against Escherichia coli ATCC 25922 isolate 107. The series is classed as functional. In outline: as §2
Series [7] deals with Escherichia coli. Kind of series: Antibacterial activity against Escherichia coli isolate EC155 expressing tetA gene. The class given is functional. Put shortly:
as §2

A further series has as its system Klebsiella pneumoniae. The experiment in a line: Antibacterial activity against Klebsiella pneumoniae ATCC 13883. The series is classed as functional. In outline: as §2
The subject of series [8] is Staphylococcus aureus. Kind of series: Antibacterial activity against Staphylococcus aureus ATCC 13709 infected in CD-1 mouse assessed as increase in survival at 3 mg/kg, iv administered as single dose 1 hr post infection measured after 48 hrs post infection. The class given is functional. In outline:
(§3)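 Mouse septicemia screen: S. aureus grown to log phase, diluted in 5% mucin to give 90% mortality within 48 h, inoculum 1.98 × 10⁶ CFU/mouse, 0.5 mL intraperitoneal into female CD-1 mice (18−20 g). Six mice per group. Single 30 mg/kg oral gavage or 3 mg/kg IV dose 1 h post infection. Infection controls received sterile water vehicle. Survival recorded at 48 h.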

Series [9] relates to Staphylococcus aureus. Kind of series: Antibacterial activity against Staphylococcus aureus ATCC 13709 infected in CD-1 mouse assessed as increase in survival at 30 mg/kg, po administered as single dose 1 hr post infection measured after 48 hrs post infection. The series is classed as functional. In outline: as §3
Another series deals with Mus musculus. The experiment in a line: Oral bioavailability in CD1 mouse at 30 mg/kg. The class given is ADME, organism-based. Particulars: mouse, in vivo, BLD = below limit of detection.

`CN(C)c1cc(NC(=O)CNC(C)(C)C)c(O)c2c1C[C@H]1C[C@H]3[C@H](N(C)C)C(O)=C(C(N)=O)C(=O)[C@@]3(O)C(O)=C1C2=O` [TIGECYCLINE]: the MIC came to 0.063 µg/mL (≈ 0.108 µM) against Staphylococcus aureus [1]; 0.13 µg/mL (≈ 0.222 µM) in the series on Staphylococcus aureus [2]; 0.063 µg/mL (≈ 0.108 µM) in the series on Staphylococcus aureus [3]; 0.016 µg/mL (≈ 0.0273 µM) in the series with Streptococcus pneumoniae [4]; 0.016 µg/mL (≈ 0.0273 µM) with Streptococcus pneumoniae [5]; 0.125 µg/mL (≈ 0.213 µM) in the series with Escherichia coli [6]. For the same molecule, the minimum inhibitory concentration (MIC) with Escherichia coli [7] was 0.5 µg/mL (≈ 0.854 µM); against Klebsiella pneumoniae, 0.125 µg/mL (≈ 0.213 µM). Moreover, the survival at 3 mg/kg in the series with Staphylococcus aureus [8] was determined as 100%. Besides, the survival at 30 mg/kg in the series on Staphylococcus aureus [9] was determined as 0%. Besides, the F entry with Mus musculus is “BLD”.
